From ChEMBL document CHEMBL3243919, “11,12-Secoprostaglandins. 3. 8-Alkylthio(sulfinyl and sulfonyl)-12-hydroxyalkanoic acids and related compounds” (J Med Chem, 1977)
The source made the active and inactive calls. The rule behind the calls is not given here.

Assays:
[1] = organism: Mus musculus; assay: Binding affinity to prostanoid receptor in [8-14C]adenine-treated CD-1 mouse ovary assessed as increase in c-AMP production at 1 ug/ml after 30 mins by paper chromatographic analysis in presence of phosphodiesterase inhibitor theophylline relative to control; type: tissue-based; details: Female gonad
Procedure, shortened: (§1)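 Mouse ovaries, three per incubation (15-25 mg), preincubated 1 h at 37 °C with shaking in aerated Krebs-Ringer phosphate buffer pH 7.2 containing [8-14C]adenine. Theophylline and test compound (in Me2SO) were then added, with a further 30 min at 37 °C. Stopped with trichloroacetic acid, homogenized and centrifuged. [14C]-cAMP isolated, including paper chromatography. Result is fold increase over untreated ovaries.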

[2] = organism: Mus musculus; assay: Binding affinity to prostanoid receptor in [8-14C]adenine-treated CD-1 mouse ovary assessed as increase in c-AMP production at 25 ug/ml after 30 mins by paper chromatographic analysis in presence of phosphodiesterase inhibitor theophylline relative to control; type: tissue-based; details: Female gonad; procedure, shortened: as §1
[3] = organism: Mus musculus; assay: Binding affinity to prostanoid receptor in [8-14C]adenine-treated CD-1 mouse ovary assessed as increase in c-AMP production at 10 ug/ml after 30 mins by paper chromatographic analysis in presence of phosphodiesterase inhibitor theophylline relative to control; type: tissue-based; details: Female gonad; procedure, shortened: as §1
[4] = organism: Mus musculus; assay: Binding affinity to prostanoid receptor in [8-14C]adenine-treated CD-1 mouse ovary assessed as increase in c-AMP production at 50 ug/ml after 30 mins by paper chromatographic analysis in presence of phosphodiesterase inhibitor theophylline relative to control; type: tissue-based; details: Female gonad; procedure, shortened: as §1
[5] = organism: Rattus norvegicus; assay: Binding affinity to prostanoid receptor in rat lipocytes assessed as compound equivalent to cold PGE1 in displacing [3H]-PGE1 from receptor after 60 mins; type: cell-based
Procedure, shortened: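 Test compound incubated with 0.4 ng [3H]-PGE1 and 125 µg rat lipocyte binding preparation for 60 min at 37 °C. Bound [3H]-PGE1 then measured. Three test concentrations, run in duplicate.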

[6] = organism: Mus musculus; assay: Binding affinity to prostanoid receptor in [8-14C]adenine-treated CD-1 mouse ovary assessed as increase in c-AMP production at 100 ug/ml after 30 mins by paper chromatographic analysis in presence of phosphodiesterase inhibitor theophylline relative to control; type: tissue-based; details: Female gonad; procedure, shortened: as §1
[7] = organism: Mus musculus; assay: Binding affinity to prostanoid receptor in [8-14C]adenine-treated CD-1 mouse ovary assessed as increase in c-AMP production at 200 ug/ml after 30 mins by paper chromatographic analysis in presence of phosphodiesterase inhibitor theophylline relative to control; type: tissue-based; details: Female gonad; procedure, shortened: as §1
[8] = organism: Mus musculus; assay: Binding affinity to prostanoid receptor in [8-14C]adenine-treated CD-1 mouse ovary assessed as increase in c-AMP production at 0.1 ug/ml after 30 mins by paper chromatographic analysis in presence of phosphodiesterase inhibitor theophylline relative to control; type: tissue-based; details: Female gonad; procedure, shortened: as §1
[9] = organism: Homo sapiens; assay: Binding affinity to prostanoid receptor in [8-14C]adenine-treated human psoriatic skin slices assessed as increase in c-AMP production at 25 ug/ml after 30 mins by paper chromatographic analysis relative to control
Procedure, shortened: (§2)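 Psoriatic skin biopsied from patients off medication ≥48 h, under sc 1-2% lidocaine, and cut into 10-30 mg slices. Preincubated with [14C]adenine about 60 min at 22 °C, then 45 min at 37 °C, then 30 min at 37 °C with test compound. Stopped with TCA to 2.5%, then pulverized at -70 °C and homogenized. Supernatant [14C]-cAMP expressed as fold over unmedicated slices; average of four experiments.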

[10] = organism: Homo sapiens; assay: Binding affinity to prostanoid receptor in [8-14C]adenine-treated human psoriatic skin slices assessed as increase in c-AMP production at 50 ug/ml after 30 mins by paper chromatographic analysis relative to control; procedure, shortened: as §2
[11] = organism: Homo sapiens; assay: Binding affinity to prostanoid receptor in [8-14C]adenine-treated human psoriatic skin slices assessed as increase in c-AMP production at 100 ug/ml after 30 mins by paper chromatographic analysis relative to control; procedure, shortened: as §2
[12] = organism: Homo sapiens; assay: Binding affinity to prostanoid receptor in [8-14C]adenine-treated human psoriatic skin slices assessed as increase in c-AMP production at 200 ug/ml after 30 mins by paper chromatographic analysis relative to control; procedure, shortened: as §2
[13] = target: T1, 15-hydroxyprostaglandin dehydrogenase [NAD(+)] (Homo sapiens, UniProt P15428); assay: Metabolic stability of the compound assessed as 15-hydroxyprostanoid dehydrogenase (unknown origin)-mediated metabolite formation; type: ADME
T1 sequence (P15428 whole entry): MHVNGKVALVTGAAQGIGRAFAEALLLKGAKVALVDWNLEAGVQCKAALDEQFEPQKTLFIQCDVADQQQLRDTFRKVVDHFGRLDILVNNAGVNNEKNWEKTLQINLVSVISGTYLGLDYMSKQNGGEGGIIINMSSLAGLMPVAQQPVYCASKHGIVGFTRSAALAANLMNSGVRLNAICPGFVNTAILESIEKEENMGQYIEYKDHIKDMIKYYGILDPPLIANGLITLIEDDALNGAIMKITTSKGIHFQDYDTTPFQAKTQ

[14] = tested on: Canis familiaris; assay: Antisecretory activity in dog assessed as reduction of gastric acid release at 12.3 mg/kg, po; type: functional, organism-based; design: dose 12.3 mg/kg; details: Canis lupus familiaris, Stomach
Procedure, shortened: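 Given orally to dogs at 12.3 mg/kg; gastric acid antisecretory effect assessed.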

[15] = tested on: Rattus norvegicus; assay: Antihypertensive activity in spontaneous hypertensive rat model up to 40 mg/kg, po; type: functional, organism-based; design: dose 40 mg/kg
Procedure, shortened: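 Spontaneously hypertensive rats dosed po at up to 40 mg/kg; antihypertensive effect assessed.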

[16] = tested on: Lymphocyte; assay: Inhibition of antigen-induced lymphocyte (unknown origin) transformation at 10 ug/mL relative to control; type: functional
[17] = tested on: Lymphocyte; assay: Inhibition of antigen-induced lymphocyte (unknown origin) transformation at 1 ug/mL relative to control; type: functional
[18] = organism: Mus musculus; assay: Binding affinity to prostanoid receptor in [8-14C]adenine-treated CD-1 mouse ovary assessed as increase in c-AMP production at 0.01 ug/ml after 30 mins by paper chromatographic analysis in presence of phosphodiesterase inhibitor theophylline relative to control; type: tissue-based; details: Female gonad; procedure, shortened: as §1
[19] = organism: Mus musculus; assay: Binding affinity to prostanoid receptor in [8-14C]adenine-treated CD-1 mouse ovary assessed as increase in c-AMP production at 0.05 ug/ml after 30 mins by paper chromatographic analysis in presence of phosphodiesterase inhibitor theophylline relative to control; type: tissue-based; details: Female gonad; procedure, shortened: as §1
[20] = organism: Homo sapiens; assay: Binding affinity to prostanoid receptor in [8-14C]adenine-treated human psoriatic skin slices assessed as increase in c-AMP production at 10 ug/ml after 30 mins by paper chromatographic analysis relative to control; procedure, shortened: as §2

Compound	fold change (FC) [1]	fold change (FC) [2]	fold change (FC) [3]	INH [5]	fold change (FC) [6]	further results
CCCCC[C@H](O)CC[C@H]1CCC(=O)[C@@H]1CCCCCCC(=O)O	10	26	25	10 ngequiv		fold change (FC) [4]: 19
CCCCCC(O)CCCC(CCCCCCC(=O)O)SC (mixture of isomers)	2.5	35		0.77 µgequiv	24	
CCCCCC(O)CCCC(CCCCCCC(=O)O)[S+](C)[O-] (mixture of isomers)	4	40		7.14 µgequiv	57	
CS(=O)(=O)C(CCCCCCC(=O)O)CCCC(O)COc1ccc(F)cc1 (stereo not drawn)	1	23		1.11 µgequiv	27	
CCCCCC(O)CCCC(CCCCCCC(=O)O)SCCO (mixture of isomers)	1.5	4			14	
CCCCC[C@H](O)/C=C/[C@H]1[C@H](O)CC(=O)[C@@H]1CCCCCCC(=O)O [ALPROSTADIL]	54					fold change (FC) [18]: 8; fold change (FC) [19]: 29; fold change (FC) [8]: 25; fold change (FC) [20]: 10; inhibition at 10 µg/mL [16]: 82%

Further lines, with some results ahead:

fold change (FC) [1]	fold change (FC) [2]	fold change (FC) [3]	INH [5]	fold change (FC) [6]	Compound	further results
2	14	11	1700 ngequiv	23	CCCCCC(O)CCCC(CCCCCCC(=O)O)C(C)=O (stereo not drawn)	fold change (FC) [4]: 16; fold change (FC) [7]: 16
	0.5			1	CCCCCC(O)CCCCCS(=O)(=O)CCCCCCCC(=O)O (racemic)	
0.7	2			10	CCCCCC(O)CCCC(CCCCCCC(=O)O)S(=O)(=O)CCO (mixture of isomers)	
14	27	24	0.67 µgequiv	38	CCCCCC(O)CCCC(CCCCCCC(=O)O)S(C)(=O)=O (mixture of isomers)	fold change (FC) [8]: 2; fold change (FC) [9]: 2.5; fold change (FC) [10]: 3.4; fold change (FC) [11]: 3.5; fold change (FC) [12]: 2.7; Stability [13]: Stable; Activity [14]: inactive; Activity [15]: inactive; inhibition at 10 µg/mL [16]: 88%; inhibition at 1 µg/mL [17]: 30%
